Experimental data reported in paper PMC6714550 (Investigational new drugs, 2018).
Like-named read-outs stand apart in the source and are kept apart here. One block for each compound: values may come before it.

Tests used:
[1] = Plasma pharmacokinetics, cycle 1; assay type: in vivo, human
Procedure, shortened: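 Patients with advanced GIST took an oral pan-FGFR kinase inhibitor (test compound) once daily at escalating dose levels (25–125 mg), with a second oral tyrosine kinase inhibitor at 400 mg once daily, in 28-day cycles. Blood was sampled at prespecified cycle 1 timepoints. Plasma parent drug, partner drug and its active metabolite were measured by validated LC-MS/MS.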

[2] = system: patients with imatinib refractory advanced GIST; test: Safety and tolerability, DLT and MTD; conditions: schedule A, in combination with 400mg of imatinib
advanced GIST = conditions: cited from earlier work
[3] = dose level −1 (BGJ398 50mg qd, imatinib 400mg qd), day 1, n=1
[4] = second and third line options in GIST

SMILES: CCN1CCN(c2ccc(Nc3cc(N(C)C(=O)Nc4c(Cl)c(OC)cc(OC)c4Cl)ncn3)cc2)CC1 [BGJ398]
AUC (0–24h) ([1]; dose level 1 (BGJ398 75mg qd, imatinib 400mg qd), day 1, n=9, mean): 487 (32 – 1153) h x ng/mL
AUC (0–24h) ([1]; dose level 2 (BGJ398 100mg qd, imatinib 400mg qd), day 1, n=1): 309 h x ng/mL
AUC (0–24h) [1, 3]: 25 h x ng/mL
Tmax [1, 3]: 4 h
Tmax ([1]; human, plasma, oral): 5 h
maximum tolerated dose (dose level −1) [2]: 50 mg

Concentration of metabolite day 1 24hr ([1]; dose level 1 (BGJ398 75mg qd, imatinib 400mg qd), n=9, mean): 149 (56 – 395) ng/mL
Concentration of metabolite day 1 24hr ([1]; dose level 2 (BGJ398 100mg qd, imatinib 400mg qd), n=1): 1040 ng/mL
Concentration of metabolite day 1 24hr ([1]; dose level −1 (BGJ398 50mg qd, imatinib 400mg qd), n=3, mean): 54 (26 – 84) ng/mL
Concentration of metabolite day 1 24hr ([1]; dose level −2 (BGJ398 25mg qd, imatinib 400mg qd), n=3, mean): 131 (67 – 209) ng/mL
SMILES: Cc1ccc(NC(=O)c2ccc(CN3CCNCC3)cc2)cc1Nc1nccc(-c2cccnc2)n1 [CGP 74588]

SMILES: Cc1ccc(NC(=O)c2ccc(CN3CCN(C)CC3)cc2)cc1Nc1nccc(-c2cccnc2)n1 [imatinib]
objective response rate (advanced GIST; first-line, advanced GIST): approximately 50%
overall disease control rate (advanced GIST; first-line, advanced GIST): 80%
median progression free survival (advanced GIST; following initiation of imatinib therapy): 20–24 months
median PFS (advanced GIST; imatinib re-challenge): 1.8 months
median PFS, 95% CI (advanced GIST; imatinib re-challenge): 1.7–3.6 months

SMILES: CNC(=O)c1cc(Oc2ccc(NC(=O)Nc3ccc(Cl)c(C(F)(F)F)c3)c(F)c2)ccn1 [regorafenib]
median PFS (advanced GIST; [4]): 4–6 months
response rate (advanced GIST; [4]): 4–7%

SMILES: CCN(CC)CCNC(=O)c1c(C)[nH]c(/C=C2\C(=O)Nc3ccc(F)cc32)c1C [sunitinib]
median PFS (advanced GIST; [4]): 4–6 months
response rate (advanced GIST; [4]): 4–7%
